Source: PubChem (several laboratories)
AHR act – AHR activators, primary screen, cell-based, luminescence, luciferase reporter, human | Aryl hydrocarbon receptor (Homo sapiens), P35869 | AHR-responsive luciferase reporter cells | actives 2.5% (n = 320,000) | activation, % at 5 µM; in the data active = activation above about 47%;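 also: 0% = vehicle wells and 100% = reference agonist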
TbMetRS inhib – T. brucei MetRS inhibitors, primary screen, biochemical, luminescence; methionyl-tRNA synthetase (Trypanosoma brucei brucei); actives 0.4% (n = 360,000); inhibition, % at 11.9 µM; purified T. brucei MetRS, ATP depletion, Kinase-Glo luminescence; AID 624268, 2012;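 active = inhibition above a per-plate cutoff of the control wells' mean inhibition plus 3 SD, cut at about 5.5% in these data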;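 also: 0% = DMSO wells median and 100% = median of wells with control inhibitor compound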
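technique = Kinase-Glo luminescence, ATP depletion format | system = purified MetRS (methionyl-tRNA synthetase) enzyme from Trypanosoma brucei | timing = 15 min preincubation, 2 h reaction, all 25 °C | evaluation = percent inhibition versus plate control medians | dosing = single dose, 11.9 µM final nominal, 0.9% final DMSO | also added = substrates ATP, L-methionine and bulk Escherichia coli tRNA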
MsrA inhibitor – bovine MsrA enzyme inhibitors, primary screen, biochemical, absorbance, HTS; inhibition, % at 15.5 µM; actives 0.75% (n = 360,000); purified bovine MsrA, absorbance read-out; AID 651718, 2012; in the data active = inhibition above about 4.5%;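 also: 0% = vehicle wells with enzyme and 100% = reference inhibitor wells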
AI-2 QS modul – Vibrio harveyi AI-2 quorum sensing modulators, primary screen, JMH597 strain, luminescence/OD600 ratio | Vibrio harveyi JMH597 AI-2 luminescence/OD600 ratio, 9 h; hits give low values; strain lacks LuxN and CqsS sensors; 0 = neutral-control median | activity change, % at 7.5 µM | actives 0.4% (n = 300,000) | AID 2094, 2009; in the data active = activity change below about -75%, passing the limit was not always enough;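 also: luminescence divided by OD600 gain over 9 h not by final OD600 alone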
MsrA act – bovine MsrA enzyme activators, primary screen, biochemical, absorbance, HTS | activation, % at 10.6 µM | Methionine sulfoxide reductase A (Bos taurus) | actives 0.3% (n = 360,000) | AID 602163, 2012 | purified bovine MsrA, absorbance read-out; in the data active = activation above about 7.5%;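 also: 0% = vehicle and 100% = reference activator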
m5-HT2A agonist – mouse Htr2a agonists via beta-arrestin recruitment, primary screen, cell-based, luminescence; CHO-K1 mHTR2A beta-arrestin complementation; percent of 30 µM serotonin response; activation, % at 7.6 µM; actives 0.66% (n = 360,000);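 active = activation above a run cutoff, the mean activation of all tested compounds plus 3 SD, cut at about 14% in these data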;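 also: 0% = plate median of compound wells and 100% = 30 µM serotonin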
MOR ag counter – OPRM1 agonists via beta-arrestin recruitment, confirmation, counter-screen for mouse HTR2A agonist project, cell-based, luminescence, single concentration; shares compounds with m5-HT2A agonist; U2OS OPRM1 beta-arrestin PathHunter; DMSO 0%, DAMGO 9.3 µM 100%; activation, % at 9.3 µM; actives 5.3% (n = 2,300); AID 624380, 2012;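 active = mean activation above the mean of DMSO-only wells plus 3 SD, cut at about 0.5% in these data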
Target sequence (P35372 whole entry, looked up): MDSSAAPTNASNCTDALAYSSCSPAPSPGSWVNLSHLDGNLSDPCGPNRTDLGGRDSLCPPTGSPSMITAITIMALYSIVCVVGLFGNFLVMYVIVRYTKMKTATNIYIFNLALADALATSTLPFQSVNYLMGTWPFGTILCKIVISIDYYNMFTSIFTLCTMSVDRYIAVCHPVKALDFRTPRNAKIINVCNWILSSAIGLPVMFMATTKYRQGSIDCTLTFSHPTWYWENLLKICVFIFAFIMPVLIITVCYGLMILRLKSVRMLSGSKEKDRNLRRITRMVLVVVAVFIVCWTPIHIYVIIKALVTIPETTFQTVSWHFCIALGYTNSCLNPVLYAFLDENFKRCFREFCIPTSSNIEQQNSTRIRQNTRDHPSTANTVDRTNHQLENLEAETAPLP
m5-HT2A ag conf – mouse HTR2A agonists, beta-arrestin recruitment, confirmation, cell-based, luminescence, CHO-K1 PathHunter, triplicate | shares compounds with m5-HT2A agonist | DMSO 0%, 30 µM serotonin 100% | activation, % at 7.6 µM | actives 19% (n = 2,300) | AID 624381, 2012;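 active = mean activation across triplicates above the hit threshold derived in the original primary screen, cut at about 15% in these data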
An asterisk follows results filed as active; / = not tested or not shown. In the library only some 4.4% were active in any assay of this set; here they are far more common.

SMILES	AHR act	TbMetRS inhib	MsrA inhibitor	AI-2 QS modul	MsrA act	m5-HT2A agonist	MOR ag counter	m5-HT2A ag conf
CCCCCC(=O)N1C[C@@H](n2cc(-c3ccc(F)cc3)nn2)[C@H](O)C[C@@H]1c1ccc(Cl)cc1	/	-1	-2	/	1	-5	/	/
C[C@@H]1CN(S(=O)C(C)(C)C)[C@@H](CCO)/C1=C\c1ccccc1 (some centres undefined)	/	1	-1	/	-1	5	/	/
CC(C)c1ccc(N(CC(=O)NC(C)(C)C)C(=O)CCC(=O)Nc2nccs2)cc1	3	0	0	8	-2	29*	-1	-3
CCCc1ccc2oc(C(=O)NCCc3nc(C(=O)OCC)cs3)c(C)c2c1	/	0	1	19	-1	-1	/	/
Cn1c(Cn2c(=O)sc3ccccc32)nnc1SCC(=O)Nc1ccccc1	9	0	-1	16	-2	20*	0	-5
COc1ccc(-c2c(C#N)c(SCc3c(C)noc3C)nc3c2C(=O)CC(C)(C)C3)cc1	2	-1	0	22	3	18*	-1	-3
O=C(O)C1CC1C(=O)N1CCN(c2ccc(Cl)c(Cl)c2)CC1 (centres undefined)	-1	-2	2	/	-9	36*	-1	19*
COc1ccc([C@H]2CC(=O)C=C(c3cccc(CO)c3)C2)cc1	12	0	1	/	-2	15*	-1	-4
COc1cc2c3nnc(-c4ccccc4)c-3cn(Cc3ccc(F)cc3)c2cc1OC	2	-1	0	8	-4	32*	0	21*
CCCn1c(=N)n(CC(=O)c2ccc([N+](=O)[O-])cc2)c2ccccc21	11	0	-1	11	-2	-10	/	/
O=C(C1CCC(=O)N(C2CC2)C1)N1CCC(Oc2ccccc2F)CC1 (centres undefined)	-1	0	3	21	-5	1	/	/
Cc1[nH]c(=O)[nH]c(=O)c1NC(=O)c1ccccc1[N+](=O)[O-]	/	0	1	/	-1	-3	/	/
O=C(CSc1ccc2ccccc2c1)NCCc1ccc(O)c(O)c1	0	0	-1	0	6	31*	0	101*
O=S(=O)(CCN1CCCCC1)CCS(=O)(=O)CCN1CCCCC1	/	-1	-1	/	-2	1	/	/
Cc1ccc(S(=O)(=O)N2C[C@H]3[C@H]4C(=O)N(Cc5ccccc5)C(=O)[C@H]4CC(=O)[C@H]3[C@@H]2c2ccccc2F)cc1	/	0	0	/	-2	-3	/	/
O=C(CN1CCN(c2ccccn2)CC1)Nc1ccc(Oc2ccccc2)cc1	0	0	-1	-6	-9	33*	-1	92*
COc1cccc(CNC(=O)c2ccccc2NC(=O)C2=C(C)OCCS2)c1OC	5	-1	0	23	-8	4	/	/
COc1ccccc1-c1ccc2c(c1)C(C)(Cc1ccc(Cl)c(Cl)c1)C(=O)N2 (centres undefined)	/	0	1	/	-2	23*	-1	-4
NC(=O)COC(=O)C12CC3CC(CC(O)(C3)C1)C2	4	0	0	31	-2	-3	/	/
COc1cccc(NC(=O)Nc2cccc(C(=O)O)c2)c1	-3	0	0	22	-4	-2	/	/
Cc1cccc(NC(=O)CN(CC2CCCO2)C(=O)c2ccc(S(C)(=O)=O)cc2)c1C (centres undefined)	/	0	3	/	-2	3	/	/
Cc1onc(-c2ccccc2)c1C(=O)Nc1ccc(S(=O)(=O)N2CCOCC2)cc1	-1	0	1	10	-3	-3	/	/
